Drawing on ChEMBL document CHEMBL1141572, “N-substituted 3-acetyltetramic acid derivatives as antibacterial agents” (J Med Chem, 2008), this text covers MIC, IC50 and Ratio for five molecules.

In brackets after ≈: the same amount, converted by molar mass. Some results are limits rather than exact numbers.

For test [1], the system named is Bacillus anthracis. Description: Antibacterial activity against Bacillus anthracis Sterne 34F2 by micro-broth dilution method. It counts as functional.
Test [2] relates to Staphylococcus aureus. Kind of test: Antibacterial activity against methicillin-resistant Staphylococcus aureus ATCC 33591 by micro-broth dilution method. It counts as functional. A general note: Broth dilution looks for growth in wells or tubes with falling amounts of substance.
Test [3] has as its system Pseudomonas aeruginosa. Description: Antibacterial activity against Pseudomonas aeruginosa by micro-broth dilution method. It counts as functional.
Test [4] has as its system Staphylococcus aureus. Kind of test: Antibacterial activity against methicillin-sensitive Staphylococcus aureus 8325 ATCC 35556 by micro-broth dilution method. It counts as functional.
Test [5] deals with Vero. Kind of test: Cytotoxicity against african green monkey Vero cells after 72 hrs by MTT proliferation assay. It counts as cell-based. As to conditions: Chlorocebus sabaeus. An outline of the steps: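 IC50 is taken as the concentration that lowers Vero kidney cell viability by 50%.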
On the technique in general: Formazan colour is commonly taken as a measure of viable cells.

Test [6] has as its system Enterococcus faecalis. Kind of test: Antibacterial activity against Enterococcus faecalis ATCC 33186 by microbroth dilution method. Format: functional.
For test [7], the system named is Streptococcus pyogenes. Description: Antibacterial activity against Streptococcus pyogenes ATCC 700294 by micro-broth dilution method. Format: functional.
For test [8], the system named is Bacillus subtilis. Kind of test: Antibacterial activity against Bacillus subtilis ATCC 23857 by microbroth dilution method. It counts as functional.
Test [9] has as its system Mycobacterium tuberculosis. Description: Antimycobacterial activity against Mycobacterium tuberculosis H37Rv after 7 days by micro-broth dilution method. Format: functional. The following applies: 168 h.
A short description of test [10]: Selectivity index, ratio of IC50 for african green monkey Vero cells to MIC for methicillin- sensitive Staphylococcus aureus 8325 ATCC 35556. It counts as functional. An outline of the steps:
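Selectivity index is calculated as the Vero cell cytotoxic IC50 divided by the MIC against the wild-type, drug-sensitive, methicillin-sensitive S. aureus 8325 (ATCC 35556).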

Test [11] has as its system Cutibacterium acnes. Description: Antibacterial activity against Propionibacterium acnes ATCC 6919 by micro-broth dilution method. It counts as functional.
Test [12] deals with Escherichia coli. Description: Antibacterial activity against Escherichia coli by micro-broth dilution method. Format: functional.
In test [13] the test system is Streptococcus pneumoniae. Description: Antibacterial activity against Streptococcus pneumoniae DAW30 by micro-broth dilution method. It counts as functional.

As for `CCCCN1C(=O)/C(=C(/C)O)C(=O)[C@@H]1CC(C)C`, the MIC – broadly, the lowest concentration that inhibits growth of the organism – in test [1] was 12.5 µg/mL (≈ 49.3 µM); in test [2] it was 6.25 µg/mL (≈ 24.7 µM); in [3], greater than 200 µg/mL; in [4], 3.12 µg/mL (≈ 12.3 µM); in [6], 1.6 µg/mL (≈ 6.32 µM); in test [7], greater than 200 µg/mL. The MIC was 6.25 µg/mL (≈ 24.7 µM) in [8]; 100 µg/mL (≈ 395 µM) in [9]; 0.8 µg/mL (≈ 3.16 µM) in test [11]; greater than 200 µg/mL in test [12]; 100 µg/mL (≈ 395 µM) in test [13]. Also, in [5], the IC50 (commonly the point on the concentration scale where inhibition reaches its midpoint) was determined as 254 µg/mL (≈ 1000 µM). Also, in test [10], the Ratio turned out to be 81.4.

With `C/C(O)=C1\C(=O)[C@H](CC(C)C)N(CC2=CCC3CC2C3(C)C)C1=O` (stereo not given in full), the minimal inhibitory concentration (MIC) in [1] is 0.8 µg/mL (≈ 2.41 µM); in test [2], 1.6 µg/mL (≈ 4.83 µM); in test [3], greater than 200 µg/mL; in [4] it was 1.6 µg/mL (≈ 4.83 µM); in test [6] it was 1.6 µg/mL (≈ 4.83 µM); in test [7] it was 25 µg/mL (≈ 75.4 µM). Further, the MIC is 1.6 µg/mL (≈ 4.83 µM) in [8]; 100 µg/mL (≈ 302 µM) in test [9]; 0.8 µg/mL (≈ 2.41 µM) in [11]; greater than 200 µg/mL in [12]; 50 µg/mL (≈ 151 µM) in [13]. For the same molecule, in test [5], the IC50 worked out at 35.4 µg/mL (≈ 107 µM). Moreover, in test [10], the Ratio turned out to be 22.1.

Take `C/C(O)=C1\C(=O)[C@H](CC(C)C)N(Cc2ccc(F)cc2)C1=O`: the minimum inhibitory concentration (MIC) is 12.5 µg/mL (≈ 40.9 µM) in test [1]; 25 µg/mL (≈ 81.9 µM) in test [2]; greater than 200 µg/mL in [3]; 12.5 µg/mL (≈ 40.9 µM) in test [4]; 50 µg/mL (≈ 164 µM) in test [6]; 100 µg/mL (≈ 327 µM) in test [7]. For the same molecule, the minimum inhibitory concentration (MIC) in [8] is 25 µg/mL (≈ 81.9 µM); in test [9], 100 µg/mL (≈ 327 µM); in test [11], 6.25 µg/mL (≈ 20.5 µM); in test [12] it was greater than 200 µg/mL; in [13], 50 µg/mL (≈ 164 µM). For the same molecule, the IC50 in [5] came out at 27.8 µg/mL (≈ 91 µM). In addition, the Ratio in test [10] is reported as 2.2.

For `CCC(C)[C@H]1C(=O)/C(=C(\C)O)C(=O)N1Cc1ccccc1` (stereo not given in full), the MIC in [1] is 3.12 µg/mL (≈ 10.9 µM); in test [2] it was 6.25 µg/mL (≈ 21.7 µM); in [3], greater than 200 µg/mL; in [4], 6.25 µg/mL (≈ 21.7 µM); in test [6] it was 6.25 µg/mL (≈ 21.7 µM); in [7] it was greater than 200 µg/mL. Besides, the MIC is 25 µg/mL (≈ 87 µM) in test [8]; 50 µg/mL (≈ 174 µM) in test [9]; 6.25 µg/mL (≈ 21.7 µM) in test [11]; greater than 200 µg/mL in [12]; 50 µg/mL (≈ 174 µM) in [13]. This molecule also returned an IC50 in [5] of 26.3 µg/mL (≈ 91.5 µM). The Ratio in test [10] worked out at 4.2.

In the case of `C/C(O)=C1\C(=O)[C@H](Cc2ccccc2)N(Cc2ccccc2)C1=O`, the minimal inhibitory concentration (MIC) in [1] was 25 µg/mL (≈ 77.8 µM); in [2], 25 µg/mL (≈ 77.8 µM); in [3], greater than 200 µg/mL; in [4] it was 12.5 µg/mL (≈ 38.9 µM); in [6] it was 100 µg/mL (≈ 311 µM); in test [7], greater than 200 µg/mL. Besides, the MIC was 25 µg/mL (≈ 77.8 µM) in test [8]; greater than 200 µg/mL in test [9]; 12.5 µg/mL (≈ 38.9 µM) in [11]; greater than 200 µg/mL in test [12]; 100 µg/mL (≈ 311 µM) in test [13]. The molecule further yielded an IC50 in test [5] of 75.7 µg/mL (≈ 236 µM). Moreover, the Ratio in test [10] amounted to 6.1.
